Results reported in PMC9053741 (RSC Advances, 2020).
Read-outs that look alike come from different tables or passages of the source.

What was measured:
LO2 = assay: Cytotoxicity assay; type: cell-based; details: read-out: IC50 LO2
HepG-2 = assay: Cytotoxicity assay; type: cell-based, Human; details: for IC50: read-out: IC50 HepG-2; for SI (selectivity indices): LO2 vs HepG-2, 48 h
cyclin A = assay: Western blot, cyclin A expression; type: cell-based, Human; details: HepG-2, 5 μM, 24 h
Procedure, shortened: (§1)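 HepG-2 seeded at 1 × 10^5 cells per mL, grown 24 h, then given 5 μM test compound for 24 h. Cells washed in ice-cold PBS, lysed, and spun at 10000g for 15 min at 4 °C. Protein measured by […], separated by SDS-PAGE and transferred to PVDF on ice for 3 h. Blocked in 5% skim milk/TBST for 1 h at 25 °C, primary antibody overnight at 4 °C, secondary 1 h at 25 °C. ECL detection, normalized to β-actin and expressed relative to control. Student's t test.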

[1] = tested on: transferrin receptor-1 (TfR1); assay: Western blot, TfR1 expression; type: cell-based, Human; details: HepG-2, 5 μM, 24 h
Procedure, shortened: as §1

HepG-2 cells [2] = assay: Cell apoptosis assay; type: cell-based, Human; details: HepG-2, 5 μM, 24 h
Procedure, shortened: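 HepG-2 (1 × 10^6 cells per mL) exposed to 5 μM test compound for 24 h at 37 °C in 5% CO2. Resuspended in binding buffer (140 mM NaCl, 2.5 mM CaCl2, 10 mM Hepes/NaOH, pH 7.4) and stained with Annexin V and PI for 20 min at room temperature using a kit protocol. Early and late apoptotic fractions measured by flow cytometry.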

cyclin E = assay: Western blot, cyclin E expression; type: cell-based, Human; details: HepG-2, 5 μM, 24 h
Procedure, shortened: as §1

HepG-2 cells [3] = assay: Intracellular ROS measurements; type: cell-based, Human; details: HepG-2, 5 μM, 24 h
Procedure, shortened: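 Using a kit protocol, HepG-2 were incubated with 5 μM test compound in serum-free medium for 24 h at 37 °C. 2 μM H2DCF-DA was then added and cells washed with serum-free medium. Fluorescence measured by flow cytometry and expressed relative to untreated control.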

ferritin = assay: Western blot, ferritin expression; type: cell-based, Human; details: HepG-2, 5 μM, 24 h
Procedure, shortened: as §1

Cdk 2 = assay: Western blot, Cdk 2 expression; type: cell-based, Human; details: HepG-2, 5 μM, 24 h
Procedure, shortened: as §1

HepG-2 cells [4] = assay: Cell cycle distribution analysis; type: cell-based, Human; details: HepG-2, 5 μM, 24 h
Procedure, shortened: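 HepG-2 seeded at 1 × 10^5 cells per mL, settled 12 h at 37 °C in 5% CO2. Exposed to 5 μM test compound for 24 h, washed with cold PBS (pH 7.4) and fixed in 75% EtOH for 12 h at −20 °C. Treated with RNase (2.5 mg mL−1), stained with propidium iodide for 0.5 h, then run on a flow cytometer, 10000 events per sample.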

Row | SMILES | IC50 (LO2; LO2 normal cells, 48 h, MTT) [µM] | IC50 (HepG-2; HepG-2 cells, 48 h, MTT) [µM] | IC50 (LO2; Homo sapiens, L02, 48 h) [µM] | IC50 (HepG-2; Homo sapiens, HepG2, 48 h) [µM] | SI (selectivity indices) (HepG-2) | other results
1 | N.N.[Cl][Pt][Cl] [Cisplatin, reference compound] | 21.3 ± 2.35 | 22.4 ± 2.21 | – | – | – | –
2 | CNC1=N[N+]2=C(c3ccccc3)c3cccc[n+]3[Ga-2]2([Cl])([Cl])[S]1 [C2, Dichlorido[N-methyl-2-(phenyl(pyridin-2-yl)methylene)hydrazinecarbothioamide-N,N,S]-gallium(III)] | 25.8 ± 2.93 | 2.76 ± 0.39 | – | – | – | –
3 | CN(C)C(=S)NN=C(c1ccccc1)c1ccccn1 [L5, N,N-dimethyl-2-(phenyl(pyridin-2-yl)methylene)hydrazinecarbothioamide] | – | – | 23.9 ± 2 | 0.57 ± 0.04 | 41.84 | –
4 | NC1=N[N+]2=C(c3ccccc3)c3cccc[n+]3[Ga-2]2([Cl])([Cl])[S]1 [C1, Dichlorido[2-(phenyl(pyridin-2-yl)methylene)hydrazinecarbothioamide-N,N′,S]gallium(III)] | 33.8 ± 2.13 | 5.75 ± 0.54 | – | – | – | –
5 | CNC(=S)NN=C(c1ccccc1)c1ccccn1 [L2, N-Methyl-2-(phenyl(pyridin-2-yl)methylene)hydrazinecarbothioamide] | – | – | 35.8 ± 2.19 | 4.56 ± 0.11 | 7.84 | –
6 | CCNC1=N[N+]2=C(c3ccccc3)c3cccc[n+]3[Ga-2]2([Cl])([Cl])[S]1 [C3, Dichlorido[N-ethyl-2-(phenyl(pyridin-2-yl)methylene)hydrazinecarbothioamide-N,N,S]-gallium(III)] | 26.6 ± 3.86 | 1.23 ± 0.09 | – | – | – | –
7 | CCNC(=S)NN=C(c1ccccc1)c1ccccn1 [L3, N-Ethyl-2-(phenyl(pyridin-2-yl)methylene)hydrazinecarbothioamide] | – | – | 33 ± 3.64 | 2.43 ± 0.1 | 13.57 | –
8 | [Cl][Ga-2]12([Cl])[S]C(NC3CCCCC3)=N[N+]1=C(c1ccccc1)c1cccc[n+]12 [C4, Dichlorido[N-cyclohexyl-2-(phenyl(pyridin-2-yl)methylene)hydrazinecarbothioamide-N,N,S]-gallium(III)] | 20.4 ± 1.13 | 0.97 ± 0.02 | – | – | – | –
9 | NC(=S)NN=C(c1ccccc1)c1ccccn1 [L1, 2-(Phenyl(pyridin-2-yl)methylene)hydrazinecarbothioamide] | – | – | 43.6 ± 2.84 | 11.3 ± 0.21 | 3.84 | –
10 | S=C(NN=C(c1ccccc1)c1ccccn1)NC1CCCCC1 [L4, N-Cyclohexyl-2-(phenyl(pyridin-2-yl)methylene)hydrazinecarbothioamide] | – | – | 30.3 ± 2.16 | 1.32 ± 0.09 | 22.97 | –
11 | [Cl][Ga]([Cl])[Cl] [GaCl3, reference compound] | > 50 | > 50 | – | – | – | anticancer activity (HepG-2; 50 μM): not observed
12 | CN(C(=S)NN=C(c1ccccc1)c1ccccn1)C1CCCCC1 [L6, N-Cyclohexyl-N-methyl-2-(phenyl(pyridin-2-yl)methylene)hydrazinecarbothioamide] | – | – | 11.5 ± 0.54 | 0.32 ± 0.02 | 36.06 | cyclin A expression level (cyclin A): significant (p < 0.05) decreased; expression of TfR1 compared to the vehicle-treated control [1]: about 1.43 fold; percentage of early apoptosis and late apoptosis relative to the control (HepG-2 cells [2]): 24.87%; cyclin E expression level (cyclin E): significant (p < 0.05) decreased; percentage of intracellular ROS level relative to the control (HepG-2 cells [3]): 17.12%; expression of ferritin relative to the control group (ferritin): 0.72 fold; Cdk 2 expression level (Cdk 2): significant (p < 0.05) decreased; G1 phase cell proportion (HepG-2 cells [4]): increase; percentage of G2 phase cells compared to the vehicle-treated control (HepG-2 cells [4]): reduced
